Experimental data of several laboratories.
Protocols differ between the studies behind these lines.
Target: Calcium/calmodulin-dependent protein kinase type II subunit gamma (CAMK2G, Homo sapiens, UniProt Q13555)

| Structure (SMILES) | test | setting | endpoint | value |
| --- | --- | --- | --- | --- |
| CN1CCN(C(=O)c2ccc(NC(=O)Nc3ccc(N(C)c4ccnc(Nc5ccc(CS(C)(=O)=O)cc5)n4)cc3)cc2)CC1 | binding | 1 µM | remaining binding | 100% |
| C1=C/COCc2cc(ccc2OCCN2CCCC2)Nc2nccc(n2)-c2cccc(c2)COC/1 | binding | 0.1 µM | remaining binding | 89% |
| CCCCC(=O)Nc1ccc(-c2ccc3ncn(CCC)c(=O)c3c2)cn1 | binding, competition with immobilised ligand | 0.5 µM | remaining binding | 100% |
| C[C@H]1CC[C@H](n2c3cnccc3c3cnc(Nc4ccc5c(n4)CCN(C(=O)CO)C5)nc32)CC1 | binding | 1 µM | remaining binding | 40% |
| CO[C@@H]1[C@H](N(C)C(=O)c2ccccc2)C[C@H]2O[C@]1(C)n1c3ccccc3c3c4c(c5c6ccccc6n2c5c31)C(=O)NC4 | enzyme activity, inhibitor | 1 µM | inhibition | 90% |
| Cc1cc(O)c(-c2ccc([C@@H](C)CN(C)C)cc2)c2c1[nH]c(=O)c1sccc12 | cell-free assay, inhibitor | 0.1 µM, lysate | inhibition | -11.1% |
| CC(C)S(=O)(=O)c1ccc2nccc(Nc3ccc4sc(C5CCCC5)nc4c3)c2c1 | enzyme activity, inhibitor | 1 µM | activity vs control | 104% |
| CC#CC(=O)N1CCC[C@H]1c1nc(-c2ccc(C(=O)Nc3ccccn3)cc2)c2c(N)nccn12 | enzyme activity, inhibitor | 1 µM | inhibition | 0% |
